Data as given in ChEMBL document CHEMBL4138271, “Crystal Structures and Human Leukemia Cell Apoptosis Inducible Activities of Parthenolide Analogues Isolated from Piptocoma rufescens” (J Nat Prod, 2018).
Activity calls are given as the source filed them. The rule behind the calls is not given here.

Experiments:
[1] = tested on: EOL1; experiment: Induction of apoptosis in human EOL-1 cells assessed as late apoptotic cells at 4 uM after 24 hrs by Annexin-V FITC/7-AAD staining based flow cytometric method (reference value: 0.535%); type: functional
[2] = tested on: MOLM-13; experiment: Induction of apoptosis in human MOLM13 cells assessed as late apoptotic cells at 4 uM after 24 hrs by Annexin-V FITC/7-AAD staining based flow cytometric method (reference value: 1.43%); type: functional
[3] = tested on: EOL1; experiment: Cytotoxicity against human EOL-1 cells after 72 hrs by MTS assay; type: functional, cell-based; conditions: EOL1, 72 h
[4] = tested on: MOLM-13; experiment: Induction of apoptosis in human MOLM13 cells assessed as live cells at 1.6 uM after 24 hrs by Annexin-V FITC/7-AAD staining based flow cytometric method (reference value: 86.8%); type: functional
[5] = tested on: EOL1; experiment: Induction of apoptosis in human EOL-1 cells assessed as early apoptotic cells at 4 uM after 24 hrs by Annexin-V FITC/7-AAD staining based flow cytometric method (reference value: 1.94%); type: functional
[6] = tested on: MOLM-13; experiment: Synergistic antileukemic activity against human MOLM13 cells assessed as concentration required for <= 75% cell survival after 72 hrs in presence of midostaurin by CellTiter 96 AQueous One solution cell proliferation assay; type: functional
[7] = tested on: EOL1; experiment: Induction of apoptosis in human EOL-1 cells assessed as live cells at 1.6 uM after 24 hrs by Annexin-V FITC/7-AAD staining based flow cytometric method (reference value: 97.5%); type: functional
[8] = tested on: MOLM-13; experiment: Induction of apoptosis in human MOLM13 cells assessed as caspase-3 activation at 10 uM after 72 hrs by immunoblotting analysis; type: functional, cell-based
How it was run: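 MOLM-13 cells treated 72 h with test compounds at 10 μM or PKC412 at 10 nM. Cells washed in ice-cold PBS, lysed at 10^8 cells/mL in NP-40 hypertonic buffer (pH 7.5) with protease/phosphatase inhibitors, then run on SDS-PAGE and PVDF. Blots probed 12 h with rabbit monoclonal cleaved caspase-3 (Asp175), β-actin as loading control. Representative of three independent experiments.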

[9] = tested on: EOL1; experiment: Induction of apoptosis in human EOL-1 cells assessed as necrotic cells at 1.6 uM after 24 hrs by Annexin-V FITC/7-AAD staining based flow cytometric method (reference value: 0.032%); type: functional
[10] = tested on: MOLM-13; experiment: Cytotoxicity against human MOLM13 cells after 72 hrs by MTS assay; type: functional, cell-based; conditions: MOLM-13, 72 h
[11] = tested on: EOL1; experiment: Induction of apoptosis in human EOL-1 cells assessed as live cells at 4 uM after 24 hrs by Annexin-V FITC/7-AAD staining based flow cytometric method (reference value: 97.5%); type: functional
[12] = tested on: EOL1; experiment: Induction of apoptosis in human EOL-1 cells assessed as early apoptotic cells at 1.6 uM after 24 hrs by Annexin-V FITC/7-AAD staining based flow cytometric method (reference value: 1.94%); type: functional
[13] = tested on: MOLM-13; experiment: Induction of apoptosis in human MOLM13 cells assessed as early apoptotic cells at 1.6 uM after 24 hrs by Annexin-V FITC/7-AAD staining based flow cytometric method (reference value: 11.8%); type: functional
[14] = tested on: MOLM-13; experiment: Induction of apoptosis in human MOLM13 cells assessed as necrotic cells at 0.81 uM after 24 hrs by Annexin-V FITC/7-AAD staining based flow cytometric method (reference value: 0%); type: functional
[15] = tested on: MOLM-13; experiment: Induction of apoptosis in human MOLM13 cells assessed as early apoptotic cells at 0.81 uM after 24 hrs by Annexin-V FITC/7-AAD staining based flow cytometric method (reference value: 11.8%); type: functional
[16] = tested on: EOL1; experiment: Induction of apoptosis in human EOL-1 cells assessed as caspase-3 activation at 10 uM after 72 hrs by immunoblotting analysis; type: functional, cell-based
How it was run: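 EOL-1 cells (RPMI 1640, 10% FBS, 37 °C, 5% CO2) exposed 72 h; compounds at 10 μM, PKC412 at 10 nM. Harvested, PBS-washed, lysed in hypertonic NP-40 buffer with protease/phosphatase inhibitors; SDS-PAGE, PVDF transfer, rabbit monoclonal cleaved caspase-3 (Asp175) antibody 12 h, secondary 1 h, chemiluminescent detection; β-actin loading control. Representative blots of three independent experiments.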

[17] = tested on: MOLM-13; experiment: Induction of apoptosis in human MOLM13 cells assessed as necrotic cells at 1.6 uM after 24 hrs by Annexin-V FITC/7-AAD staining based flow cytometric method (reference value: 0%); type: functional
[18] = tested on: EOL1; experiment: Induction of apoptosis in human EOL-1 cells assessed as live cells at 0.81 uM after 24 hrs by Annexin-V FITC/7-AAD staining based flow cytometric method (reference value: 97.5%); type: functional
[19] = tested on: EOL1; experiment: Induction of apoptosis in human EOL-1 cells assessed as early apoptotic cells at 0.81 uM after 24 hrs by Annexin-V FITC/7-AAD staining based flow cytometric method (reference value: 1.94%); type: functional
[20] = tested on: MOLM-13; experiment: Induction of apoptosis in human MOLM13 cells assessed as live cells at 4 uM after 24 hrs by Annexin-V FITC/7-AAD staining based flow cytometric method (reference value: 86.8%); type: functional
[21] = tested on: EOL1; experiment: Induction of apoptosis in human EOL-1 cells assessed as necrotic cells at 0.81 uM after 24 hrs by Annexin-V FITC/7-AAD staining based flow cytometric method (reference value: 0.032%); type: functional
[22] = tested on: MOLM-13; experiment: Induction of apoptosis in human MOLM13 cells assessed as live cells at 0.81 uM after 24 hrs by Annexin-V FITC/7-AAD staining based flow cytometric method (reference value: 86.8%); type: functional
[23] = tested on: EOL1; experiment: Induction of apoptosis in human EOL-1 cells assessed as late apoptotic cells at 1.6 uM after 24 hrs by Annexin-V FITC/7-AAD staining based flow cytometric method (reference value: 0.535%); type: functional
[24] = tested on: MOLM-13; experiment: Induction of apoptosis in human MOLM13 cells assessed as necrotic cells at 4 uM after 24 hrs by Annexin-V FITC/7-AAD staining based flow cytometric method (reference value: 0%); type: functional
[25] = tested on: EOL1; experiment: Induction of apoptosis in human EOL-1 cells assessed as necrotic cells at 4 uM after 24 hrs by Annexin-V FITC/7-AAD staining based flow cytometric method (reference value: 0.032%); type: functional
[26] = tested on: MOLM-13; experiment: Induction of apoptosis in human MOLM13 cells assessed as late apoptotic cells at 0.81 uM after 24 hrs by Annexin-V FITC/7-AAD staining based flow cytometric method (reference value: 1.43%); type: functional
[27] = tested on: MOLM-13; experiment: Induction of apoptosis in human MOLM13 cells assessed as late apoptotic cells at 1.6 uM after 24 hrs by Annexin-V FITC/7-AAD staining based flow cytometric method (reference value: 1.43%); type: functional
[28] = tested on: EOL1; experiment: Induction of apoptosis in human EOL-1 cells assessed as late apoptotic cells at 0.81 uM after 24 hrs by Annexin-V FITC/7-AAD staining based flow cytometric method (reference value: 0.535%); type: functional
[29] = tested on: MOLM-13; experiment: Induction of apoptosis in human MOLM13 cells assessed as early apoptotic cells at 4 uM after 24 hrs by Annexin-V FITC/7-AAD staining based flow cytometric method (reference value: 11.8%); type: functional
[30] = tested on: EOL1; experiment: Synergistic antileukemic activity against human EOL-1 cells assessed as concentration required for <= 75% cell survival after 72 hrs in presence of midostaurin by CellTiter 96 AQueous One solution cell proliferation assay; type: functional

With C=C1C(=O)O[C@@H]2C3O[C@]3(C)CC/C=C(\C)CC[C@@H]12 (stereo not given in full) the Activity [1] was 0.697%, the Activity [2] was 1.02% and the IC50 [3] was 7.5 µM. For the same molecule, the Activity [4] was 94.3%, the Activity [5] was 2.13% and the Activity [6] was 3.2 µM. The Activity [7] was 97.2%, the Activity [8] was “Active” and the Activity [9] was 0.043%. For the same molecule, the IC50 [10] was 10 µM, the Activity [11] was 97% and the Activity [12] was 2.43%. The Activity [13] was 4.46%, the Activity [14] was 0.033% and the Activity [15] was 8.23%. For the same molecule, the Activity [16] was “Active”, the Activity [17] was 0.044% and the Activity [18] was 98.1%. The Activity [19] was 1.56%, the Activity [20] was 92.4% and the Activity [21] was 0.011%. The Activity [22] was 90.6%, the Activity [23] was 0.361% and the Activity [24] was 0.181%. It also gave an Activity [25] of 0.118%, an Activity [26] of 1.14% and an Activity [27] of 1.23%. The Activity [28] was 0.329%, the Activity [29] was 6.43% and the Activity [30] was 3.2 µM.
